The source made the active and inactive calls. The rule behind the calls is not given here.
Assays:
[1] = molecular target: T1, Amyloid-beta precursor protein (Homo sapiens, UniProt P05067); assay: Inhibition of self-mediated amyloid beta (1 to 42) (unknown origin) fibril formation assessed as appearance of sparse fibrils at 25 uM after 48 hrs by transmission electron microscopic analysis
[2] = Inhibition of Cu2+ induced amyloid beta (1 to 42) aggregation at 25 uM incubated for 24 hrs by Thioflavin T based fluorometric assay relative to control
Procedure, shortened: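 Aβ1-42 was pretreated with HFIP, dried to a film, and held as a 5 mM DMSO stock. It was diluted in HEPES pH 6.6 with 150 μM NaCl, then incubated at 100 μM final with or without Cu2+ (100 μM final) for 48 h at 37 °C. Compounds were added at 25 μM final for 24 h at 37 °C. Samples (20 μL) were diluted to 200 μL glycine–NaOH (50 mM, pH 8.0) containing 5 μM ThT before reading fluorescence.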

[3] = Inhibition of Cu2+ induced amyloid beta (1 to 42) aggregation assessed as fluorescence intensity at 25 uM incubated for 24 hrs by Thioflavin T based fluorometric assay (reference value: 606.64 +/- 36.11 a.u.)
[4] = Selectivity index, ratio of IC50 for equine serum BChE to IC50 for electric eel AChE
Procedure, shortened: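 Ellman assay in phosphate buffer pH 8.0. AChE (0.22 U/mL) or BuChE (0.06 U/mL) preincubated 5 min with inhibitor (0.01–100 μM final). DTNB then added, and the reaction started with ATC or BTC (0.075 M solution). Absorbance read at 412 nm, 25 °C, 5 min after substrate. IC50 reported as mean ± SD. Selectivity is IC50(BuChE)/IC50(AChE).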

[5] = molecular target: Acetylcholinesterase (Electrophorus electricus, UniProt O42275); assay: Inhibition of electric eel AChE using acetylthiocholine iodide as substrate preincubated for 5 mins followed by substrate addition measured after 5 mins by Ellman's method
Chain of Acetylcholinesterase (O42275 whole entry): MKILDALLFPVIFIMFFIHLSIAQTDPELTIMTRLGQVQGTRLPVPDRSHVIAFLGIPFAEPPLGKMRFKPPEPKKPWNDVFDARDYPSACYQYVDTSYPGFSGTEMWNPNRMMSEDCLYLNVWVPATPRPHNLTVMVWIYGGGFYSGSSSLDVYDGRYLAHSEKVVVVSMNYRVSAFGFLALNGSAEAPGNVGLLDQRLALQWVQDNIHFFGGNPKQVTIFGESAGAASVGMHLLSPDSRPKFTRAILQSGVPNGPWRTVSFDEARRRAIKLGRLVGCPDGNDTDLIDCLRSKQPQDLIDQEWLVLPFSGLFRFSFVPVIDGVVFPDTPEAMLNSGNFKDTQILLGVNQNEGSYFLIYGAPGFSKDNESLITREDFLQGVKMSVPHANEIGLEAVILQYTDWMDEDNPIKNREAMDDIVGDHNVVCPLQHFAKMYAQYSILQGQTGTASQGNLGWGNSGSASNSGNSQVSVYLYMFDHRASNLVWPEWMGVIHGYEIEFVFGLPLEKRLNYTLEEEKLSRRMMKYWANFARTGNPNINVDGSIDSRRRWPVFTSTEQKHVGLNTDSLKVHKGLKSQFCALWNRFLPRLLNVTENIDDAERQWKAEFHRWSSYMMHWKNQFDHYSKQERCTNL

[6] = molecular target: T1, Amyloid-beta precursor protein; assay: Inhibition of self-mediated amyloid beta (1 to 42) (unknown origin) aggregation at 25 uM incubated for 48 hrs by thioflavin-T fluorescence assay relative to control
Procedure, shortened: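 HFIP-pretreated Aβ1-42 taken up in DMSO (5 mM stock), diluted in 50 mM phosphate pH 7.4 (100 μM final). Incubated 48 h at 37 °C with or without compound at 25 μM. Samples diluted to 200 μl with 50 mM glycine-NaOH pH 8.0 and read by ThT fluorescence. Percent inhibition reported as mean ± SD.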

[7] = Antioxidant activity assessed as AAPH-induced radical scavenging activity by measuring trolox equivalents for oxygen radical absorbance capacity measured up to 80 mins by ORAC-FL assay; format: functional
Procedure, shortened: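 Fluorescein (70 nM final) with test compound at eight concentrations (1–8 μM) in 75 mM phosphate buffer pH 7.4, preincubated 15 min at 37 °C. AAPH (12 mM final) then added and fluorescence read (ex 485/em 520 nm) for 80 min. Net AUC over blank regressed against concentration and converted to Trolox equivalents by standard curve (Trolox = 1). At least three runs.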

[8] = molecular target: Cholinesterase (Equus caballus, UniProt P81908); assay: Inhibition of equine serum BuChE using butyrylthiocholine iodide as substrate pretreated for 5 mins followed by substrate addition measured after 5 mins by Ellman's method
Chain of Cholinesterase (P81908 whole entry): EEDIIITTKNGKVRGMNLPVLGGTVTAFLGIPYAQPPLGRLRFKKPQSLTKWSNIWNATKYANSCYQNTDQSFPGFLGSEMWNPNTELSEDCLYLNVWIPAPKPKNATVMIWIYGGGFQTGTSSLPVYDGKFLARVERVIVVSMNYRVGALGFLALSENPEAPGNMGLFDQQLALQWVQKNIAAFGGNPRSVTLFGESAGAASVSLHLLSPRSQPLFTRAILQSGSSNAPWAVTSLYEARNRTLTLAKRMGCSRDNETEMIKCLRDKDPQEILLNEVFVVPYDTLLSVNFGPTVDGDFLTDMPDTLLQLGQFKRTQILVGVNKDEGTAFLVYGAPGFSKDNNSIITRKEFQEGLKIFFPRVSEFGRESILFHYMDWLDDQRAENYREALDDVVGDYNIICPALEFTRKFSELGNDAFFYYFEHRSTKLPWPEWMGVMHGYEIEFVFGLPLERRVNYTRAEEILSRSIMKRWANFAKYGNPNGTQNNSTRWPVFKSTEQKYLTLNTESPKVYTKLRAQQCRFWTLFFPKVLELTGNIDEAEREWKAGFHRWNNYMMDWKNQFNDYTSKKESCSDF
Procedure, shortened: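 Ellman assay in phosphate buffer pH 8.0. AChE (0.22 U/mL) or BuChE (0.06 U/mL) preincubated 5 min with inhibitor (0.01–100 μM final). DTNB then added, and the reaction started with ATC or BTC (0.075 M solution). IC50 reported as mean ± SD. Selectivity is IC50(BuChE)/IC50(AChE).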

[9] = Metal chelating activity assessed as compound-Cu2+ complex formation at 30 uM after 30 mins by UV-visible spectrophotometric analysis
Procedure, shortened: (§1)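 UV absorption spectra (200–500 nm) were recorded over 30 min for compound (30 μM final) alone or with CuSO4 or FeSO4 (30 μM final). The medium was 20% (v/v) ethanol/buffer: 150 mM NaCl, 20 mM HEPES, pH 7.4.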

[10] = molecular target: T1, Amyloid-beta precursor protein; assay: Inhibition of self-mediated amyloid beta (1 to 42) (unknown origin) aggregation at 15 uM incubated for 48 hrs by thioflavin-T fluorescence assay relative to control
Procedure, shortened: (§2)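 HFIP-pretreated Aβ1-42 from a DMSO stock was diluted in phosphate buffer (50 mM, pH 7.4). Peptide was incubated with or without inhibitor at 10, 15, 20 or 25 μM for 48 h at 37 °C. Samples were diluted to 200 μL with glycine–NaOH (50 mM, pH 8.0) and fibrils read by ThT fluorescence. Blanks lacking Aβ were run. IC50 was derived from the four concentrations.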

[11] = molecular target: T1, Amyloid-beta precursor protein; assay: Inhibition of self-mediated amyloid beta (1 to 42) (unknown origin) aggregation at 20 uM incubated for 48 hrs by thioflavin-T fluorescence assay relative to control; procedure, shortened: as §2
[12] = Metal chelating activity assessed as compound-Fe2+ complex formation at 30 uM after 30 mins by UV-visible spectrophotometric analysis; procedure, shortened: as §1
[13] = molecular target: T1, Amyloid-beta precursor protein; assay: Disaggregation of self-induced amyloid beta (1 to 42) (unknown origin) preformed fibrils measured after 24 hrs by ThT fluorescence assay relative to control
Procedure, shortened: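 HFIP-pretreated Aβ1-42 taken up in DMSO (5 mM stock), diluted in 50 mM phosphate pH 7.4 (100 μM final). Peptide incubated 48 h at 37 °C, then compound or buffer added and incubated a further 24 h at 37 °C. Samples diluted to 200 μl with 50 mM glycine-NaOH pH 8.0 and read by ThT fluorescence. Peptide-free blanks run in parallel.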

[14] = molecular target: T1, Amyloid-beta precursor protein; assay: Inhibition of self-mediated amyloid beta (1 to 42) (unknown origin) aggregation at 10 uM incubated for 48 hrs by thioflavin-T fluorescence assay relative to control; procedure, shortened: as §2
[15] = molecular target: T1, Amyloid-beta precursor protein; assay: Inhibition of self-mediated amyloid beta (1 to 42) (unknown origin) aggregation incubated for 48 hrs by thioflavin-T fluorescence assay; procedure, shortened: as §2
[16] = molecular target: Acetylcholinesterase (Electrophorus electricus) (UniProt O42275); assay: Mixed-type inhibition of electric eel AChE assessed as decreased Vmax with higher Km using varying levels of acetylthiocholine iodide as substrate pretreated for 5 mins followed by substrate addition by Lineweaver-Burk plot analysis
Chain of Acetylcholinesterase (Electrophorus electricus) (O42275 24-633 limits assumed): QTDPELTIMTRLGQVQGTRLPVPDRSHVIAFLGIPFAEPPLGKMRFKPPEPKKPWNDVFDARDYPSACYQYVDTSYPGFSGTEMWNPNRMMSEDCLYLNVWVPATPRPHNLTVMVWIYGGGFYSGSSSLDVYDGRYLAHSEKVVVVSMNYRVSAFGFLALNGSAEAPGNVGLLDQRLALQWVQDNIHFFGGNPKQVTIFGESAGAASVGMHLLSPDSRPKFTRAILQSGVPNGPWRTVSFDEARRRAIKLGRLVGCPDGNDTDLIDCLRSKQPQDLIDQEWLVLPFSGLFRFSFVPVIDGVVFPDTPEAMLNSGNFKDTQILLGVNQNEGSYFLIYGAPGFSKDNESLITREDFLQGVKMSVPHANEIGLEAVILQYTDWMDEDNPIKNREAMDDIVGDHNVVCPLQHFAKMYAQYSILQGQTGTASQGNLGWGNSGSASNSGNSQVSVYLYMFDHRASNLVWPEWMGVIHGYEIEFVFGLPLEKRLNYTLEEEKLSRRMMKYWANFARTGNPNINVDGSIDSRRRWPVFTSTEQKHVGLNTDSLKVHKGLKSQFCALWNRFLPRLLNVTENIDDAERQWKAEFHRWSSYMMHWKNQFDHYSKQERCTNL
Procedure, shortened: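 AChE kinetics by Ellman's method, with substrate varied at comparatively low concentrations. Inhibitor tested at 10, 20 and 40 nM. Inhibition type assigned from Lineweaver–Burk plots of 1/velocity versus 1/substrate.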

T1 sequence (P05067 whole entry): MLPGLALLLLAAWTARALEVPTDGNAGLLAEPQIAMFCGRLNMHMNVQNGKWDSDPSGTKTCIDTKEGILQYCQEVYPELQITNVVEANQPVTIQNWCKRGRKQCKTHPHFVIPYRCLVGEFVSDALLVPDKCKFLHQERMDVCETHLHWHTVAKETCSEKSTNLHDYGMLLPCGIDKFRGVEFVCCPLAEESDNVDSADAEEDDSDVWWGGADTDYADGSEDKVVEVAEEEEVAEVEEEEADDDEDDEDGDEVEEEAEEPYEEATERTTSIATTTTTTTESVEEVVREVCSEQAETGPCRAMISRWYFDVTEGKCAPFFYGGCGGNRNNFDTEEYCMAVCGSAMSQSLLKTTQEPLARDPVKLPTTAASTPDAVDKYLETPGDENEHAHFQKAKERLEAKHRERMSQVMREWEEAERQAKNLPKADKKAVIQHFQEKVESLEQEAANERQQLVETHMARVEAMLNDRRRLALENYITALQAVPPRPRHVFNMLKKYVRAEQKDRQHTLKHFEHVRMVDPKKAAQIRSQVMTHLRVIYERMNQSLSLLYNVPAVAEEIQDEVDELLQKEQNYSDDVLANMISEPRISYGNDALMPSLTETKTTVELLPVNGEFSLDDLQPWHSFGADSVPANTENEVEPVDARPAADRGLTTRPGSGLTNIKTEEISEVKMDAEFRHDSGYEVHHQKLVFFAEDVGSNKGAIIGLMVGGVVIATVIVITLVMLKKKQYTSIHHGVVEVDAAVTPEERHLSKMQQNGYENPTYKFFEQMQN

| Compound | inhibition [1] | inhibition [2] | Flu intensity [3] | Ratio IC50 [4] | IC50 [5] | inhibition [6] | Activity [7] | IC50 [8] | Activity [9] | inhibition [10] | inhibition [11] | Activity [12] | Activity [13] | inhibition [14] | IC50 [15] | inhibition [16] |
| --- | --- | --- | --- | --- | --- | --- | --- | --- | --- | --- | --- | --- | --- | --- | --- | --- |
| COc1cc(/C=C/C(=O)CC(=O)/C=C/c2ccc(O)c(OC)c2)ccc1O | Active | 45.2% | 333 a.u. | – | – | – | – | – | – | – | – | – | – | – | – | – |
| O=C(CN1CCCCC1)Nc1n[nH]c2ncccc12 | – | – | – | > 20800 | 0.0048 µM | 50.6% | 0.65 µMequiv/µM | > 100 µM | – | – | – | – | – | – | – | – |
| O=C(CN1CCN(c2ccnc3cc(Cl)ccc23)CC1)Nc1n[nH]c2ncccc12 | – | – | – | > 8330 | 0.012 µM | 23.6% | 0.286 µMequiv/µM | > 100 µM | – | – | – | – | – | – | – | – |
| CN1CCN(CC(=O)Nc2n[nH]c3ncccc23)CC1 | – | – | – | > 20400 | 0.0049 µM | 50.9% | 0.362 µMequiv/µM | > 100 µM | – | – | – | – | – | – | – | – |
| CCOC(=O)c1cnc2ccccc2c1N1CCN(CC(=O)Nc2n[nH]c3ncccc23)CC1 | Active | 57% | 261 a.u. | – | > 100 µM | 81.7% | 0.274 µMequiv/µM | > 100 µM | Active | 43.8% | 84.1% | Active | 61.6% | 28.6% | 15.7 µM | – |
| CCOC(=O)c1cnc2ccc(C)cc2c1N1CCN(CC(=O)Nc2n[nH]c3ncccc23)CC1 | – | – | – | – | > 100 µM | 69.3% | 0.271 µMequiv/µM | > 100 µM | – | – | – | – | 52.1% | – | – | – |
| O=C(CN1CCOCC1)Nc1n[nH]c2ncccc12 | – | – | – | > 885 | 0.113 µM | 74.6% | 0.192 µMequiv/µM | > 100 µM | – | – | – | – | 47.4% | – | – | – |
| O=C(CN1CCN(CC(=O)Nc2n[nH]c3ncccc23)CC1)Nc1n[nH]c2ncccc12 | Active | 58.8% | 250 a.u. | > 2220 | 0.045 µM | 79.5% | 0.283 µMequiv/µM | > 100 µM | Active | 39.9% | 58% | Active | 53.8% | 3.9% | 17.9 µM | Active |
| N#Cc1cccnc1N1CCN(CC(=O)Nc2n[nH]c3ncccc23)CC1 | – | – | – | – | > 100 µM | 40% | 0.163 µMequiv/µM | > 100 µM | – | – | – | – | – | – | – | – |
| Cc1cc(N2CCN(CC(=O)Nc3n[nH]c4ncccc34)CC2)n2ncnc2n1 | – | – | – | > 4550 | 0.022 µM | 43.4% | 0.216 µMequiv/µM | > 100 µM | – | – | – | – | – | – | – | – |

From ChEMBL document CHEMBL4393694, “A multifunctional therapeutic approach: Synthesis, biological evaluation, crystal structure and molecular docking of diversified 1H-pyrazolo[3,4-b]pyridine derivatives against Alzheimer's disease” (Eur J Med Chem, 2019)
